Screens from PubChem.
The list is not random: actives were taken first. Their share in the collection is about 3.1%.
Hsp70 activator = switches on Hsp70 transcription | AID 1203 | HeLa Hsp70 promoter luciferase reporter, luminescence; scaled: vehicle 0, proteasome-inhibitor control 100% | 200,000 compounds, 0.04% hits | activation, % at 10 µM;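 active = activation above the mean across all tested compounds plus 3 SD, cutoff set per campaign, cut at about 5.5% in these data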
HSF1 inh = HSF1 inhibition; NIH3T3-HGL HSE-luciferase, MG132-induced, luminescence 8 h; hits give low values; activity change, negative = inhibition, % at 7.5 µM (by protocol); 300,000 compounds, 0.77% hits;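 active = more than half of replicate wells show activity change below -50%, luminescence cut by over half; inconclusive = some wells, but at most half, below -50%; inactive = no replicate well below -50%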;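 also: luciferase reports HSF-1 transcriptional activity via heat shock element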
HSF-1 act = increases HSF-1 driven luciferase reporter signal; NIH3T3-HGL HSF-1 luciferase reporter, MG132, 8 h; 100% = twice DMSO control signal; 300,000 compounds, 1.7% hits; activation, % at 9 µM;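 active = mean replicate activation of at least 50% with a set share of replicates each reaching 50%; inconclusive = only one of those two conditions met; inactive = mean below 50% and too few replicates reaching it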
HSP90 refold inh = inhibitors of HSP90 luciferase refolding in rabbit reticulocyte lysate; 290,000 compounds, 0.91% hits; inhibition, % at 5.6 µM; luciferase refolding luminescence, 3 h; AID 1789;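 active = inhibition above the screen-wide mean plus 3 SD, computed separately per campaign, cut at about 16% in these data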;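 also: inhibitors lower the luminescence because luciferase stays unfolded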
HKDC1 inhibitor = HKDC1 (human) hexokinase inhibition | Q2TB90 | AID 493160 | 340,000 compounds, 0.16% hits | inhibition, % at 20 µM | recombinant HKDC1, G6PDH/diaphorase resazurin coupled fluorescence;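 active = inhibition above about 35% when tested at 20 µM, limit read from the data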
Target sequence (Q2TB90 whole entry, looked up): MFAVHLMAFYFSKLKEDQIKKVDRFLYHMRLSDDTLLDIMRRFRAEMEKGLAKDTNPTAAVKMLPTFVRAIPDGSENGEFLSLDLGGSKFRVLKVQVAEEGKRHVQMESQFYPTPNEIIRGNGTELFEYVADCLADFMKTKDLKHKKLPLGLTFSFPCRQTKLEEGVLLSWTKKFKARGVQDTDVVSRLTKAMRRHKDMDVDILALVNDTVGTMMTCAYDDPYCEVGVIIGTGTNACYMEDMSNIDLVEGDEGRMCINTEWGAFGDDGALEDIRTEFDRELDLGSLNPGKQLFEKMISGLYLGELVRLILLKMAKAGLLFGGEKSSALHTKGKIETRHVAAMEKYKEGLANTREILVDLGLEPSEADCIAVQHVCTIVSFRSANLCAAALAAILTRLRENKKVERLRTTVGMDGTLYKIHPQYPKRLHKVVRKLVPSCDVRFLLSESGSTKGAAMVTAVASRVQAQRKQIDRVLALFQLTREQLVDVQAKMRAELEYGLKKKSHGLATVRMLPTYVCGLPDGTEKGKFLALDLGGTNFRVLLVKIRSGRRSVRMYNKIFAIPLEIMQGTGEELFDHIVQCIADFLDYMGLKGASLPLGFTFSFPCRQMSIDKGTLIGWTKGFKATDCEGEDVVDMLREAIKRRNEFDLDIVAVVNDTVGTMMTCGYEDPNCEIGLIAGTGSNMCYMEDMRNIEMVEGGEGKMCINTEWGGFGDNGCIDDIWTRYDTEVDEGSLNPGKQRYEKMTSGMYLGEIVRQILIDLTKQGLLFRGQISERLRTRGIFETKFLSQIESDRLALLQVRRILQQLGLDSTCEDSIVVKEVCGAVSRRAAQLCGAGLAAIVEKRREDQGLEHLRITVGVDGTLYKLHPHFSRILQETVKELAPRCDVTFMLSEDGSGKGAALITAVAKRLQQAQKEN
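Test system: Recombinant HKDC1 (HK5) hexokinase enzyme, produced in-house | Input: HKDC1 at 5 µg/mL | Buffer or medium: Tris pH 8.0 buffer with MgCl2, Tween-20, BSA, BME | Schedule: 90 min reaction incubation at room temperature, dark | Technique: Resazurin-to-resorufin fluorescence via G6PDH and diaphorase coupling, 525/613 nm | Controls: DMSO wells with and without enzyme mix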
TbHK1 inh = blocks Trypanosoma brucei hexokinase 1 activity; recombinant TbHK1, G6PDH-coupled NADH A340; inhibition, % at 10 µM; 220,000 compounds, 0.11% hits; AID 1430;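 active = inhibition of 50% or more in the single-dose primary screen; inactive = inhibition below 50%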
Large screens that a line does not name were inactive; ! = not confirmed by another sample.

O=C(NCc1cccnc1)/C(=C/c1ccc(-c2ccc(Cl)cc2)o1)S(=O)(=O)c1ccccc1	HSF-1 act 87
Cc1cn(CC(=O)NCC(C)c2ccccc2)c(=O)[nH]c1=O (centres undefined)	none (no result: Hsp70 activator, HSF1 inh, HSF-1 act, HSP90 refold inh, TbHK1 inh)
Cc1csc(NC(=O)c2ccc3ccccc3n2)n1	HSF-1 act 54.7 (no result: Hsp70 activator, TbHK1 inh)
O=C(CN1C(=O)COc2ccccc21)N1CCN(C2CCCCC2)CC1	none (no result: Hsp70 activator, TbHK1 inh)
CCOC(=O)c1cccc(OS(=O)(=O)Cc2ccccc2)c1	none (no result: Hsp70 activator, HSP90 refold inh, TbHK1 inh)
CCn1c2ccccc2c2cc(NC(=O)CSc3nnc(-c4ccc(OC)c(OC)c4)n3N)ccc21	none
CC(=O)c1ccc(OCC(O)CN2CCN(Cc3ccc4c(c3)OCO4)CC2)cc1 (centres undefined)	HSF1 inh -61.1!
CC(=O)c1ccc(OCc2cc(C(=O)N(C)C(C)c3nccs3)no2)cc1 (centres undefined)	HSF-1 act 85 (no result: Hsp70 activator, TbHK1 inh)
Clc1ccc(CN=C2Nc3ccccc3CS2)cc1	HSF-1 act 66
CCOC(=O)c1ccc(N2C(=O)CC(N3CCC(Nc4ccc(F)cc4)CC3)C2=O)cc1 (centres undefined)	HSF-1 act 57.9
COc1ccc2[nH]c(=O)c(CN(C(=O)COc3ccccc3)C(C)C)cc2c1	HSF-1 act 64
Cc1ccc(OCC(=O)O/N=C(\N)c2ccccn2)cc1C	HSF-1 act 107.8 (no result: Hsp70 activator)
COc1ccc(N=Nc2ccc(CO)cc2)cc1	HSF-1 act 72 (no result: Hsp70 activator, HSP90 refold inh, TbHK1 inh)
Clc1cccc(N/N=C/c2ccc(N3CCOCC3)cc2)c1	none
Cc1c2c(nc3ccccc13)CCC(C(C)(C)C)C2 (centres undefined)	HSF-1 act 57
CN(C)c1cccc(/C=C(\C#N)c2ccccc2)c1	HSF-1 act 63.4 (no result: Hsp70 activator)
Cc1cc(Cl)ccc1OCCCC(=O)N1CCCCC1	none
O=[N+]([O-])c1ccc(S(=O)(=O)c2ccccc2)nc1	HSF1 inh -96 (no result: Hsp70 activator, TbHK1 inh)
CC(=O)N1CCN(C(=O)COC(=O)COc2ccc(C#N)cc2)CC1	none (no result: Hsp70 activator, HSP90 refold inh, TbHK1 inh)
COc1ccc(/C=N/NC(=O)CC(=O)NCc2cccnc2)cc1[N+](=O)[O-]	none (no result: Hsp70 activator, TbHK1 inh)
CC(=O)N(C)c1ccc(NS(=O)(=O)c2cccc3nsnc23)cc1	none (no result: Hsp70 activator, TbHK1 inh)
COc1ccc(N=C2SC(C(=O)N3CCN(c4ccccc4)CC3)CC(=O)N2C)cc1 (centres undefined)	HSF1 inh -77
O=C(O)C1C2C=CC(O2)C1C(=O)Nc1ccc2c(c1)OCCO2 (centres undefined)	HSF1 inh -74 (no result: HKDC1 inhibitor)
COC(=O)c1c(C)[nH]c(C)c1-c1cccc([N+](=O)[O-])c1	HSF1 inh -91
CCn1c(SCC(=O)Nc2ccc(N(C)C)cc2)nnc1-c1cccc(C)c1	HSF1 inh -75.6
Cn1c(-c2ccccc2)cnc1SCC(=O)N1CCCc2ccccc21	HSF-1 act 67
Cc1ccc(NC(=O)C(=Cc2ccc(C(=O)O)cc2)C(=O)Nc2ccc(C)cc2C)c(C)c1	HSF-1 act 555 (no result: Hsp70 activator)
O=C(NCc1ccccn1)c1cc(-c2ccc(-c3ccccc3)cc2)nc2ccccc12	HSF-1 act 84
COc1cccc(NC(=S)N2CCCC2)c1	HSF-1 act 57.1
CCc1ccc(N2CC(C(=O)OCc3nc4ccsc4c(=O)[nH]3)CC2=O)cc1 (centres undefined)	none (no result: Hsp70 activator, HSF1 inh, HSF-1 act, HSP90 refold inh, TbHK1 inh)
Nc1ccc2nc(SCc3ccc([N+](=O)[O-])cc3)sc2c1	HSF-1 act 98.4
COc1ccc(S(=O)(=O)N2CCN(C(=O)C3CC3)CC2)cc1Br	none (no result: Hsp70 activator, HSF1 inh, HSF-1 act, HSP90 refold inh, TbHK1 inh)
CCOc1ccc(NCc2nnc(SCC(=O)Nc3cc(C)on3)n2-c2ccc(OC)cc2)cc1	HSF1 inh -80
CC(C)Cn1c(=O)c2c(nc3n2CC(C)CN3Cc2ccccc2)n(C)c1=O (centres undefined)	none (no result: Hsp70 activator, TbHK1 inh)
O=C(CN1CCN(C(=O)c2c(F)cccc2F)CC1)Nc1ccccc1C(F)(F)F	none (no result: Hsp70 activator, TbHK1 inh)
COc1ccc(-n2nc(C(=O)NCC(=O)N3CCCC3)c3ccccc3c2=O)cc1Cl	none (no result: Hsp70 activator, TbHK1 inh)
COc1cccc(NC(=O)CN2C(=O)COc3ccc(S(=O)(=O)N4CCC(C)CC4)cc32)c1	HSF-1 act 86 (no result: Hsp70 activator, TbHK1 inh)
N/C(=N\OC(=O)COc1ccc(Br)cc1)c1cccnc1	HSF-1 act 56.6
CCCCC(=O)NC(c1ccccc1OC)c1ccc2cccnc2c1O (centres undefined)	none (no result: Hsp70 activator)
CCOC(=O)c1sc(NC(=O)CCN2CCC(C)CC2)c(C(=O)OCC)c1C	HSF-1 act 233
CCN(C(=O)COC(=O)c1cc(-c2ccc3cc(OC)ccc3c2)nc2ccccc12)C1CCS(=O)(=O)C1 (centres undefined)	HSF-1 act 70.5 (no result: HKDC1 inhibitor)
CCC(=O)Nc1nc(C)c(-c2csc(Nc3ccc(C(=O)O)cc3)n2)s1	none (no result: Hsp70 activator, TbHK1 inh)
O=C(O)C1OCC2(CO1)COC(C(=O)O)OC2 (centres undefined)	none (no result: Hsp70 activator, HSF1 inh, HSF-1 act, HSP90 refold inh, TbHK1 inh)
COCCn1c(C)cc(C(=O)COC(=O)c2ccc(-n3nc(C)cc3C)cc2)c1C	HSF-1 act 60.4
O=C(NCCCN1CCC(Cc2ccccc2)CC1)C1CC(=O)N(C2CCCC2)C1 (centres undefined)	HSF1 inh -62.0
Cc1ccc(N2C(=O)C3CC(c4ccccc4)=C4C5C=CC(C6C(=O)N(c7ccc(C)cc7C)C(=O)C56)C4C3C2=O)c(C)c1 (centres undefined)	HSF-1 act 88
COC(=O)C1=C(C(=O)OC)[C@@H]2N(C)c3ccccc3[C@@]23C[C@@H](C(=O)OC)N(C(=O)CC(C)C)C3=N1	HSF1 inh -75 (no result: Hsp70 activator, HSP90 refold inh)
CCCCn1c(NC(=O)c2ccccc2)c(C#N)c2nc3ccccc3nc21	HSP90 refold inh 49 (no result: HSF1 inh, HSF-1 act)
CN(C)S(=O)(=O)c1ccc(C(=O)NCCOc2ccccc2)cc1	HSF-1 act inconclusive
CCN1CCN(c2ccc(S(=O)(=O)N3CCCCC3)cc2NC(=O)c2cccc(OC(F)F)c2)CC1	none (no result: Hsp70 activator, HSP90 refold inh, TbHK1 inh)
COc1cccc(N2CCN(C(=S)Nc3ccc(F)cc3)CC2)c1	none (no result: Hsp70 activator, TbHK1 inh)
CCc1ccc2[nH]c(=O)c(-c3ccccc3)c(O)c2c1	none (no result: Hsp70 activator, TbHK1 inh)
Cc1ccc(NC(=O)c2ccc(Cl)c(S(=O)(=O)N3CCCCC3)c2)nc1	none (no result: Hsp70 activator, HSF1 inh, HSF-1 act, HSP90 refold inh, TbHK1 inh)
CN(Cc1cnccn1)C(=O)C1CCC(=O)N(CCc2ccccc2)C1 (centres undefined)	none (no result: Hsp70 activator, TbHK1 inh)
Nc1ccc(S(=O)(=O)c2ccccc2)nc1	none (no result: Hsp70 activator, TbHK1 inh)
Cc1cc(C(=O)Nc2ccc3ccccc3c2)c(C)o1	HSF-1 act 66 (no result: Hsp70 activator, TbHK1 inh)
COc1ccc(N=Nc2cc(C)ccc2O)cc1	HSF-1 act 59 (no result: Hsp70 activator)
COC(=O)c1cc(NC(=O)COC(=O)C2CCC2)cc(C(=O)OC)c1	none (no result: Hsp70 activator, HSP90 refold inh, TbHK1 inh)
CCN(C(=O)c1cccc(S(=O)(=O)N2CCCCC2)c1)C1CCS(=O)(=O)C1 (centres undefined)	HSF-1 act 57 (no result: Hsp70 activator, HSP90 refold inh, TbHK1 inh)
COC(=O)CNC(=O)COC(=O)/C=C/c1ccc2ccccc2n1	none
CCn1c(O)c(C2=c3ccccc3=NC2=O)c2cc(Br)ccc21	HSF-1 act 209
COc1ccc(-c2cc(C(F)(F)F)nc(S(=O)(=O)CCCC(=O)Nc3cc(C)on3)n2)cc1OC	HSF-1 act 223.3
COc1ccc2ccccc2c1/C=N/Nc1ccc(Cl)c(C(=O)O)c1	none (no result: Hsp70 activator, TbHK1 inh)
CNS(=O)(=O)c1cccc(C(=O)OCC(=O)c2cc(C)n(CC3CCCO3)c2C)c1 (centres undefined)	none (no result: Hsp70 activator, HSF1 inh, HSF-1 act, HSP90 refold inh, TbHK1 inh)
CCCN1C(=O)SC(CC(=O)Nc2ccccc2)C1=O (centres undefined)	none
